# Source: PMC3088362 (Journal of the American Society for Mass Spectrometry, 2010)
# What was measured:
# Format in all cases: biochemical
# human TPST-2 [1] = biological target: T1, human TPST-2 (Homo sapiens, UniProt O60704); experiment: LC-MS initial-velocity kinetics, Reaction 1: sulfation of nonCCR8
# T1 sequence (O60704 25-377 limits assumed): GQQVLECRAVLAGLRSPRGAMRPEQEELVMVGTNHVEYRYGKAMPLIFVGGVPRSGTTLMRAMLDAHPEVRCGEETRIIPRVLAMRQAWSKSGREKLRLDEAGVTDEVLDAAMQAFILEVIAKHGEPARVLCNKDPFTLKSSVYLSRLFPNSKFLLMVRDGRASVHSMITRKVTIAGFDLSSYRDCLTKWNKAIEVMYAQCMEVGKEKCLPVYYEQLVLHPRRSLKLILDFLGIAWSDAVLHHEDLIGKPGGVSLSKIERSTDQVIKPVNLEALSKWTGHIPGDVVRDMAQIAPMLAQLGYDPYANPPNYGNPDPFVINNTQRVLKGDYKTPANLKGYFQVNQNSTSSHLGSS
# In short: (§1)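 Enzyme was soluble HPC4-epitope-tagged human TPST-2 (transferrin signal peptide), affinity-purified from stably transfected CHO-K1 cells. PAPS and peptide were varied as a matrix in 20 mM MOPS pH 7.5, 100 mM NaCl, 10% glycerol at 30 °C. Reactions started with 250–750 nM enzyme, ran 6–20 min, and were quenched with methanol (0.5 µM final internal standard). Product was read by RP-LC negative-ESI SIM against a calibration curve. Data were fit to the ping-pong equation; kcat/Km came from fitted constants.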
# human TPST-2 [2] = biological target: T1, human TPST-2; experiment: Product inhibition by PAP, Reaction 1
# In short: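 Initial rates of nonCCR8 sulfation by HPC4-purified soluble human TPST-2 were measured at fixed PAP levels. Buffer was 20 mM MOPS pH 7.5, 100 mM NaCl, 10% glycerol, 30 °C. Reactions were quenched with methanol containing internal standard, and product was quantified by LC-ESI-MS SIM. Data were fit by nonlinear regression to competitive or noncompetitive inhibition equations. Two or three independent experiments.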
# human TPST-2 [3] = biological target: T1, human TPST-2; experiment: Product inhibition by PAP, Reaction 2; settings: pH 7.5, 30°C
# human TPST-2 [4] = biological target: T1, human TPST-2; experiment: LC-MS initial-velocity kinetics, Reaction 2: sulfation of sY15CCR8
# In short: as §1
# human TPST-2 [5] = biological target: T1, human TPST-2; experiment: 35S-sulfation of factor IX by TPST-2; settings: with (lane 1) or without (lane 2) TPST-2; 6 h at 37°C, pH 6.9; autoradiography
compound,measurement,setting,value
VTDYYYPDI [nonCCR8],specificity constant kcat/Km,"human TPST-2 [1]; Reaction 1, for nonCCR8, calculated from Table 1 values",270 M⁻¹ s⁻¹
same,estimated Vmax,"human TPST-2 [1]; Reaction 1, calculated from intercept replots, pH 7.5, 30°C",6.7 mU/mg protein
same,Km of nonsulfated CCR8 peptide relative to monosulfated peptide,human TPST-2 [1]; ratio to Km of sY15CCR8,at least five
Nc1ncnc2c1ncn2[C@@H]1O[C@H](COP(=O)(O)O)[C@@H](OP(=O)(O)O)[C@H]1O [PAP],"PAP inhibition patterns, Reaction 1, compared with Reaction 2","human TPST-2 [2]; Reaction 1, with respect to PAPS and nonsulfated CCR8, data not shown",The same PAP inhibition patterns were observed with respect to PAPS and nonsulfated CCR8 substrates
same,"KI', product inhibition constant for PAP versus nonCCR8","human TPST-2 [2]; Reaction 1, pH 7.5, 30°C, mean of two or three independent experiments",1200 nM
same,PAP inhibition mode with respect to PAPS,"human TPST-2 [3]; PAPS varied 5-25 µM, sY15CCR8 25 µM",competitively
same,PAP inhibition mode with respect to sY15CCR8,"human TPST-2 [3]; sY15CCR8 varied 5-25 µM, PAPS 25 µM",noncompetitively
VTDsYYYPDI [sY15CCR8],specificity constant kcat/Km of sY15CCR8,"human TPST-2 [4]; Reaction 2, for sY15CCR8, calculated from Table 1 values",430 M⁻¹ s⁻¹
same,estimated Vmax,"human TPST-2 [4]; Reaction 2, from intercept replots, pH 7.5, 30°C",1.7 mU/mg protein
same,"substrate preference by specificity constants, Reaction 2",human TPST-2 [4]; sY15CCR8 compared with PAPS,preferred than PAPS
same,substrate suitability by kcat/Km,human TPST-2 [4]; sY15CCR8 compared with nonCCR8,more suitable substrate than nonCCR8
"Nc1ncnc2c1ncn2[C@@H]1O[C@H](COP(=O)(O)OS(=O)(=O)O)[C@@H](OP(=O)(O)O)[C@H]1O [PAPS, 3′-phosphoadenosine 5′-phosphosulfate, reference compound]","substrate preference by specificity constants, Reaction 1",human TPST-2 [1]; PAPS compared with nonCCR8,preferred substrate over nonCCR8
same,specificity constant kcat/Km for PAPS,"human TPST-2 [1]; Reaction 1, for PAPS, calculated from Table 1 values",590 M⁻¹ s⁻¹
same,specificity constant kcat/Km of PAPS,"human TPST-2 [4]; Reaction 2, for PAPS, calculated from Table 1 values",280 M⁻¹ s⁻¹
"factor IX: recombinant human factor IX, BeneFIX, Wyeth Pharmaceuticals Inc.",35S-sulfuryl group transfer to factor IX,human TPST-2 [5],occurred only in the presence TPST-2
